Experimental data reported in ChEMBL document CHEMBL1150361, “Inhibitors of tubulin polymerization: synthesis and biological evaluation of hybrids of vindoline, anhydrovinblastine and vinorelbine with thiocolchicine, podophyllotoxin and baccatin III” (2008).
Active and inactive are the calls of the source. The calls are words filed in the database; no cut-off is given here.

Assays:
Tubulin (Sus scrofa) = Tubulin (Sus scrofa) (UniProt P02554+P02550); assay: Inhibition of pig brain tubulin polymerization at 10 uM
Tubulin (Sus scrofa), sequence (P02550 whole entry, looked up): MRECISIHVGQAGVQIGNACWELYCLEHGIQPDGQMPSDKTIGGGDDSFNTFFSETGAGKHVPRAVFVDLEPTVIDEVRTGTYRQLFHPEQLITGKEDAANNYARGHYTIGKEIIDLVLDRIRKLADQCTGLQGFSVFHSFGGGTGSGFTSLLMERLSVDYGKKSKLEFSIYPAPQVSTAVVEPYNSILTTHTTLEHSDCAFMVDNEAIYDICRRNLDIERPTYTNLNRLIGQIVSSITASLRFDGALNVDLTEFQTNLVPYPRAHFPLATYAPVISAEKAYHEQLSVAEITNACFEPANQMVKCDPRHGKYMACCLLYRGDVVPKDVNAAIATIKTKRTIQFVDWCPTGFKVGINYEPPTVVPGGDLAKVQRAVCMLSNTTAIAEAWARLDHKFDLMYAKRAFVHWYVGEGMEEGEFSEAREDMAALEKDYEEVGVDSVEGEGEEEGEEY
Tubulin (Sus scrofa), sequence (P02554 whole entry, looked up): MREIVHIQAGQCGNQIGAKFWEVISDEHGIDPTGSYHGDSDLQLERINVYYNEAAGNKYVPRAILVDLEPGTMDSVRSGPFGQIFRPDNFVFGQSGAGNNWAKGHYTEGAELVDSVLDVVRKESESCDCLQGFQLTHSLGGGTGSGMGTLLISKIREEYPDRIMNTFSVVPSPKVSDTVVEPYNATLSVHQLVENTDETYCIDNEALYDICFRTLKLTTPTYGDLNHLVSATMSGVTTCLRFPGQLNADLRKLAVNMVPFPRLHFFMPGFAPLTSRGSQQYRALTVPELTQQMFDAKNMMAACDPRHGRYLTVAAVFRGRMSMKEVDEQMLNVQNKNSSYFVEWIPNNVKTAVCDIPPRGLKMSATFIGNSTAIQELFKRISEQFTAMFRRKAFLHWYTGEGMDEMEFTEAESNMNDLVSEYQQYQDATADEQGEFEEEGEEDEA
Procedure, shortened: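 Tubulin purified from porcine brain by three warm-cold cycles plus anion-exchange to remove MAPs. Tubulin at 2.7 mg/ml was preincubated with drug (final 10 µM, 0.2% DMSO) in GTP-free K-Pipes pH 6.9 buffer with 10% glycerol, 15 min at 37 °C. Then 1 mM GTP was added and the mix held 30 min at 37 °C. Polymer and soluble fractions were separated at 30,000g and run on SDS-PAGE with Coomassie staining; densitometry; unpaired t-test.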

A549 [1] = assay: Cytotoxicity against human A549 cells after 24 hrs by MTS assay; assay type: functional, cell-based
Procedure, shortened: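 A549 cells seeded at 10³ cells/well, allowed to attach 24 h, then exposed to drug prepared in medium at 1, 10 or 100 µM for 24 h. MTS/PES reagent added, 1 h at 37 °C, absorbance read at 490 nm. Quintuplicate wells; viability expressed as percentage of control.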

A549 [2] = assay: Cell cycle arrest in human A549 cells assessed as accumulation at G2/M phase at 10 uM at 24 hrs; assay type: functional
Procedure, shortened: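 A549 human lung carcinoma cells were grown in E-MEM with 10% FBS, 2 mM L-glutamine, penicillin and non-essential amino acids at 37 °C, 5% CO2. Cells were seeded at 10⁵–2·10⁵ per well, attached 24 h, then drug-treated (DMSO vehicle control) for 24 h at 37 °C. They were harvested by trypsin, stained for DNA with the CycleTEST PLUS kit, and analysed by flow cytometry for G2/M fraction.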

A549 [3] = assay: Cytotoxicity against human A549 cells at 10 uM after 24 hrs […]; assay type: functional, cell-based

`CC[C@]12C=CCN3CC[C@@]4(c5ccc(OC)cc5N(C)[C@H]4[C@@](O)(C(=O)OC)[C@@H]1OC(=O)CCCCCCCCC(=O)OC1C[C@@]4(O)[C@@H](OC(=O)c5ccccc5)[C@@H]5[C@]6(OC(C)=O)CO[C@@H]6C[C@H](O[Si](CC)(CC)CC)[C@@]5(C)C(=O)[C@H](OC(C)=O)C(=C1C)C4(C)C)[C@@H]32` (some centres not stated) was tested, and the Activity (Tubulin (Sus scrofa)) was “Active” and the Activity (A549 [1]) was “Active”.
For `CC[C@]12C=CCN3CC[C@@]4(c5ccc(OC)cc5N(C)[C@H]4[C@@](O)(C(=O)OC)[C@@H]1OC(=O)CCC(=O)OC1C[C@@]4(O)[C@@H](OC(=O)c5ccccc5)[C@@H]5[C@]6(OC(C)=O)CO[C@@H]6C[C@H](O[Si](CC)(CC)CC)[C@@]5(C)C(=O)[C@H](OC(C)=O)C(=C1C)C4(C)C)[C@@H]32` (some centres not stated), the Activity (A549 [1]) was “Active”.
For `CC[C@]12C=CCN3CC[C@@]4(c5ccc(OC)cc5N(C)[C@H]4[C@@](O)(C(=O)OC)[C@@H]1OC(=O)CCCCCCCCC(=O)N[C@H]1CCc4cc(OC)c(OC)c(OC)c4-c4ccc(SC)c(=O)cc41)[C@@H]32`, the Activity (A549 [1]) was “Active”.
With `CC[C@]12C=CCN3CC[C@@]4(c5ccc(OC)cc5N(C)[C@H]4[C@@](O)(C(=O)OC)[C@@H]1OC(=O)CCC(=O)N[C@H]1CCc4cc(OC)c(OC)c(OC)c4-c4ccc(SC)c(=O)cc41)[C@@H]32` the Activity (Tubulin (Sus scrofa)) was “Active”, the Activity (A549 [1]) was “Active” and the Activity (A549 [2]) was 74%.
`CCC1=C[C@H]2CN(C1)Cc1c([nH]c3ccccc13)[C@@](C(=O)OC)(c1cc3c(cc1OC)N(C)[C@H]1[C@@](O)(C(=O)OC)[C@H](OC(=O)CCC(=O)O[C@H]4c5cc6c(cc5[C@@H](c5cc(OC)c(OC)c(OC)c5)[C@H]5C(=O)OC[C@@H]54)OCO6)[C@]4(CC)C=CCN5CC[C@]31[C@@H]54)C2` was tested, and the Activity (A549 [1]) was “Active” and the Activity (A549 [3]) was “Active”.
`CCC1=C[C@H]2CN(C1)Cc1c([nH]c3ccccc13)[C@@](C(=O)OC)(c1cc3c(cc1OC)N(C)[C@H]1[C@@](O)(C(=O)OC)[C@H](OC(=O)CCC(=O)N[C@H]4CCc5cc(OC)c(OC)c(OC)c5-c5ccc(SC)c(=O)cc54)[C@]4(CC)C=CCN5CC[C@]31[C@@H]54)C2` was tested, and the Activity (A549 [1]) was “Active”.
`CC[C@]12C=CCN3CC[C@@]4(c5ccc(OC)cc5N(C)[C@H]4[C@@](O)(C(=O)OC)[C@@H]1OC(=O)CCCCCCCCC(=O)O[C@H]1c4cc5c(cc4[C@@H](c4cc(OC)c(OC)c(OC)c4)[C@H]4C(=O)OC[C@@H]41)OCO5)[C@@H]32` was tested, and the Activity (A549 [1]) was “Active”.
In the case of `CC[C@]12C=CCN3CC[C@@]4(c5ccc(OC)cc5N(C)[C@H]4[C@@](O)(C(=O)OC)[C@@H]1OC(=O)CCC(=O)O[C@H]1c4cc5c(cc4[C@@H](c4cc(OC)c(OC)c(OC)c4)[C@H]4C(=O)OC[C@@H]41)OCO5)[C@@H]32`, the Activity (A549 [1]) is reported as “Active”.
